Results: ChEMBL document CHEMBL1121608, “Modification of the 5' position of purine nucleosides. 2. Synthesis and some cardiovascular properties of adenosine-5'-(N-substituted)carboxamides” (J Med Chem, 1980)

Legend:
Canis familiaris [1] = assay: Total time in minutes elapsed from the initiation of the change until return to the pretest value of blood pressure in coronary sinus of anesthetized dog at intravenous dosage of 0.01 mg/kg; type: functional, Canis lupus familiaris
Canis familiaris [2] = assay: Total time in minutes elapsed from the initiation of the change until return to the pretest value of blood pressure in coronary sinus of anesthetized dog at intravenous dosage of 0.1 mg/kg; type: functional, Canis lupus familiaris
Canis familiaris [3] = assay: Total time in minutes elapsed from the initiation of the change until return to the pretest value of heart rate in coronary sinus of anesthetized dog at intravenous dosage of 0.01 mg/kg; type: functional, Canis lupus familiaris
Canis familiaris [4] = assay: Total time in minutes elapsed from the initiation of the change until return to the pretest value of heart rate in coronary sinus of anesthetized dog at intravenous dosage of 0.1 mg/kg; type: functional, Canis lupus familiaris
Canis familiaris [5] = assay: Total time in minutes elapsed from the initiation of the change until return to the pretest value of oxygen partial pressure in coronary sinus of anesthetized dog at intravenous dosage of 0.01 mg/kg; type: functional, Canis lupus familiaris
Canis familiaris [6] = assay: Total time in minutes elapsed from the initiation of the change until return to the pretest value of oxygen partial pressure in coronary sinus of anesthetized dog at intravenous dosage of 0.1 mg/kg; type: functional, Canis lupus familiaris
Canis familiaris [7] = assay: Tested for percent increase in coronary sinus partial pressure of oxygen (PO2) in open chest anesthetized dog at intravenous dosage of 0.01 mg/kg; type: functional, Canis lupus familiaris
Canis familiaris [8] = assay: Tested for the percent increase in aortic blood pressure (BP) in open chest anesthetized dog at intravenous dosage of 0.01 mg/kg; type: functional, Canis lupus familiaris, Artery
Procedure, shortened: (§1)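 Open-chest anesthetized dogs, compound given iv at the stated dose. Aortic blood pressure is reported as the change from the control (pre-dose) value. Other set-up follows the group's earlier cardiovascular protocol.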

Canis familiaris [9] = assay: Tested for the percent increase in aortic blood pressure (BP) in open chest anesthetized dog at intravenous dosage of 0.10 mg/kg; type: functional, Canis lupus familiaris, Artery; conditions: dose 0.1 mg/kg; procedure, shortened: as §1
Canis familiaris [10] = assay: tested for the percent increase in heart rate (HR) in open chest anesthetized dog at intravenous dosage of 0.10 mg/kg; type: functional, Canis lupus familiaris; conditions: dose 0.1 mg/kg
Canis familiaris [11] = assay: Tested for the percent increase in coronary sinus partial pressure of oxygen (PO2) in open chest anesthetized dog at intravenous dosage of 0.10 mg/kg; type: functional, Canis lupus familiaris; conditions: dose 0.1 mg/kg
[12] = Lethal dose in mice after intraperitoneal administration; type: toxicity, organism-based; conditions: mouse, in vivo, ip
Procedure, shortened: (§2)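 Male and female mice, three per dose group, were given the compound by the stated route in increments of 0.5 log doses. The LD50 was estimated as an approximate value.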

[13] = Lethal dose in mice after peroral administration; type: toxicity, organism-based; conditions: mouse, in vivo, po; procedure, shortened: as §2
Canis familiaris [14] = assay: Total time in minutes elapsed from the initiation of the change until return to the pretest value of blood pressure in coronary sinus of anesthetized dog at intravenous dosage of 1 mg/kg; type: functional, Canis lupus familiaris
Canis familiaris [15] = assay: Total time in minutes elapsed from the initiation of the change until return to the pretest value of blood pressure in coronary sinus of anesthetized dog at intravenous dosage of 5 mg/kg; type: functional, Canis lupus familiaris
Canis familiaris [16] = assay: Total time in minutes elapsed from the initiation of the change until return to the pretest value of heart rate in coronary sinus of anesthetized dog at intravenous dosage of 1 mg/kg; type: functional, Canis lupus familiaris
Canis familiaris [17] = assay: Total time in minutes elapsed from the initiation of the change until return to the pretest value of heart rate in coronary sinus of anesthetized dog at intravenous dosage of 5 mg/kg; type: functional, Canis lupus familiaris
Canis familiaris [18] = assay: Total time in minutes elapsed from the initiation of the change until return to the pretest value of oxygen partial pressure in coronary sinus of anesthetized dog at intravenous dosage of 1 mg/kg; type: functional, Canis lupus familiaris
Procedure, shortened: (§3)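 Open-chest anesthetized dogs given compound by intravenous injection. Coronary sinus PO2 was monitored, and duration was the total time in minutes from the onset of the change until return to the pretest value.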

Canis familiaris [19] = assay: Total time in minutes elapsed from the initiation of the change until return to the pretest value of oxygen partial pressure in coronary sinus of anesthetized dog at intravenous dosage of 5 mg/kg; type: functional, Canis lupus familiaris; procedure, shortened: as §3
Canis familiaris [20] = assay: Tested for percent increase in coronary sinus partial pressure of oxygen (PO2) in open chest anesthetized dog at intravenous dosage of 1.00 mg/kg; type: functional, Canis lupus familiaris
Canis familiaris [21] = assay: Tested for the percent increase in aortic blood pressure (BP) in open chest anesthetized dog at intravenous dosage of 1.00 mg/kg; type: functional, Canis lupus familiaris, Artery; procedure, shortened: as §1
Canis familiaris [22] = assay: Tested for the percent increase in coronary sinus partial pressure of oxygen (PO2) in open chest anesthetized dog at intravenous dosage of 5.00 mg/kg; type: functional, Canis lupus familiaris
Canis familiaris [23] = assay: tested for the percent increase in heart rate (HR) in open chest anesthetized dog at intravenous dosage of 1 mg/kg; type: functional, Canis lupus familiaris
Canis familiaris [24] = assay: tested for the percent increase in aortic blood pressure (BP) in open chest anesthetized dog at intravenous dosage of 1 mg/kg; type: functional, Canis lupus familiaris, Artery
Procedure, shortened: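 Open-chest anesthetized dogs received intravenous doses. Aortic blood pressure was recorded as the change from control.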

Canis familiaris [25] = assay: tested for percent increase in coronary sinus partial pressure of oxygen (PO2) in open chest anesthetized dog at intravenous dosage of 1 mg/kg; type: functional, Canis lupus familiaris
Mus musculus [26] = assay: Tested for the lethal dose in mice after administration intraperitoneally; type: functional; conditions: ip; procedure, shortened: as §2
Mus musculus [27] = assay: Tested for the lethal dose in mice after administration perorally; type: functional; conditions: po; procedure, shortened: as §2
Canis familiaris [28] = assay: Total time in minutes elapsed from the initiation of the change until return to the pretest value of blood pressure in coronary sinus of anesthetized dog at intravenous dosage of 2 mg/kg; type: functional, Canis lupus familiaris
Canis familiaris [29] = assay: Total time in minutes elapsed from the initiation of the change until return to the pretest value of heart rate in coronary sinus of anesthetized dog at intravenous dosage of 2 mg/kg; type: functional, Canis lupus familiaris
Canis familiaris [30] = assay: Total time in minutes elapsed from the initiation of the change until return to the pretest value of oxygen partial pressure in coronary sinus of anesthetized dog at intravenous dosage of 2 mg/kg; type: functional, Canis lupus familiaris; procedure, shortened: as §3
Canis familiaris [31] = assay: Tested for the percent increase in aortic blood pressure (BP) in open chest anesthetized dog at intravenous dosage of 2.00 mg/kg; type: functional, Canis lupus familiaris, Artery; procedure, shortened: as §1
Canis familiaris [32] = assay: Tested for percent increase in coronary sinus partial pressure of oxygen (PO2) in open chest anesthetized dog at intravenous dosage of 2.00 mg/kg; type: functional, Canis lupus familiaris
Canis familiaris [33] = assay: Total time in minutes elapsed from the initiation of the change until return to the pretest value of blood pressure in coronary sinus of anesthetized dog at intravenous dosage of 0.001 mg/kg; type: functional, Canis lupus familiaris
Canis familiaris [34] = assay: Total time in minutes elapsed from the initiation of the change until return to the pretest value of heart rate in coronary sinus of anesthetized dog at intravenous dosage of 0.001 mg/kg; type: functional, Canis lupus familiaris
Canis familiaris [35] = assay: Total time in minutes elapsed from the initiation of the change until return to the pretest value of oxygen partial pressure in coronary sinus of anesthetized dog at intravenous dosage of 0.001 mg/kg; type: functional, Canis lupus familiaris
Canis familiaris [36] = assay: Tested for percent increase in coronary sinus partial pressure of oxygen (PO2) in open chest anesthetized dog at intravenous dosage of 0.001 mg/kg; type: functional, Canis lupus familiaris
Canis familiaris [37] = assay: Tested for the percent increase in aortic blood pressure (BP) in open chest anesthetized dog at intravenous dosage of 0.001 mg/kg; type: functional, Canis lupus familiaris, Artery; procedure, shortened: as §1
Canis familiaris [38] = assay: tested for percent increase in coronary sinus partial pressure of oxygen (PO2) in open chest anesthetized dog at intravenous dosage of 0.10 mg/kg; type: functional, Canis lupus familiaris; conditions: dose 0.1 mg/kg
Canis familiaris [39] = assay: Total time in minutes elapsed from the initiation of the change until return to the pretest value of oxygen partial pressure in coronary sinus of anesthetized dog at intravenous dosage of 0.10 mg/kg; type: functional, Canis lupus familiaris; conditions: dose 0.1 mg/kg
Canis familiaris [40] = assay: Tested for the percent increase in coronary sinus partial pressure of oxygen (PO2) in open chest anesthetized dog at intravenous dosage of 1.00 mg/kg; type: functional, Canis lupus familiaris

CONC(=O)[C@H]1O[C@@H](n2cnc3c(N)ncnc32)[C@H](O)[C@@H]1O
Duration (Canis familiaris [1]): 41 min | Duration (Canis familiaris [2]): 90 min | Duration (Canis familiaris [3]): 60 min | Duration (Canis familiaris [4]): 10 min | Duration (Canis familiaris [5]): 60 min | Duration (Canis familiaris [6]): 90 min | PO2 (Canis familiaris [7]): 157% | BP (Canis familiaris [8]): 9% | BP (Canis familiaris [9]): 39% | HR (Canis familiaris [10]): 2% | PO2 (Canis familiaris [11]): 143% | LD50 [12]: 20 mg/kg | LD50 [13]: 50 mg/kg

Nc1ncnc2c1ncn2C1O[C@H](C(=O)NCCc2ccccc2)[C@@H](O)[C@H]1O (some centres undefined)
Duration (Canis familiaris [14]): 1 min | Duration (Canis familiaris [15]): 60 min | Duration (Canis familiaris [16]): 18 min | Duration (Canis familiaris [17]): 6 min | Duration (Canis familiaris [18]): 25 min | Duration (Canis familiaris [19]): 60 min | PO2 (Canis familiaris [20]): 9% | BP (Canis familiaris [21]): 11% | PO2 (Canis familiaris [22]): 44% | LD50 [12]: 500 mg/kg | LD50 [13]: > 1000 mg/kg

Nc1ncnc2c1ncn2C1O[C@H](C(=O)NCc2ccccc2)[C@@H](O)[C@H]1O (some centres undefined)
Duration (Canis familiaris [14]): 60 min | Duration (Canis familiaris [16]): 24 min | Duration (Canis familiaris [18]): 60 min | HR (Canis familiaris [23]): 13% | BP (Canis familiaris [24]): 5 mmHg | PO2 (Canis familiaris [25]): 48% | LD50 (Mus musculus [26]): 200 mg/kg | LD50 (Mus musculus [27]): > 1000 mg/kg

Nc1ncnc2c1ncn2[C@@H]1O[C@H](CO)[C@@H](O)[C@H]1O [ADENOSINE]
Duration (Canis familiaris [28]): 2 min | Duration (Canis familiaris [29]): 4 min | Duration (Canis familiaris [30]): 2 min | BP (Canis familiaris [31]): 60 mmHg | PO2 (Canis familiaris [32]): 200%

CCNC(=O)[C@H]1OC(n2cnc3c(N)[n+]([O-])cnc32)[C@H](O)[C@@H]1O (some centres undefined)
Duration (Canis familiaris [33]): 120 min | Duration (Canis familiaris [34]): 120 min | Duration (Canis familiaris [35]): 120 min | PO2 (Canis familiaris [36]): 37% | BP (Canis familiaris [37]): 27 mmHg

Nc1c2ncn(C3O[C@H](C(=O)NC4CC4)[C@@H](O)[C@H]3O)c2nc[n+]1[O-] (some centres undefined)
Duration (Canis familiaris [1]): 60 min | Duration (Canis familiaris [34]): 60 min | Duration (Canis familiaris [5]): 75 min | PO2 (Canis familiaris [7]): 66% | BP (Canis familiaris [8]): 15%

CCCCNC(=O)[C@H]1OC(n2cnc3c(N)ncnc32)[C@H](O)[C@@H]1O (some centres undefined)
Duration (Canis familiaris [2]): 40 min | Duration (Canis familiaris [4]): 40 min | Duration (Canis familiaris [6]): 30 min | BP (Canis familiaris [9]): 5% | HR (Canis familiaris [10]): 16% | PO2 (Canis familiaris [38]): 30%

CCOCCNC(=O)[C@H]1OC(n2cnc3c(N)ncnc32)[C@H](O)[C@@H]1O (some centres undefined)
Duration (Canis familiaris [2]): 1 min | Duration (Canis familiaris [14]): 120 min | Duration (Canis familiaris [3]): 0 min | Duration (Canis familiaris [16]): 120 min | Duration (Canis familiaris [39]): 6 min | Duration (Canis familiaris [18]): 120 min | BP (Canis familiaris [8]): 8% | BP (Canis familiaris [21]): 15% | PO2 (Canis familiaris [40]): 135% | LD50 [12]: 50 mg/kg | LD50 [13]: > 1000 mg/kg
